# Experimental data from ChEMBL document CHEMBL5154735, “Interaction of A3 adenosine receptor ligands with the human multidrug transporter ABCG2” (Eur J Med Chem, 2022).
# How the values were obtained:
# ABCG2 [1] = target: T1, ABCG2 (Homo sapiens, UniProt Q9UNQ0); experiment: Inhibition of human ABCG2-mediated ATPase activity preincubated for 2 mins followed by ATP addition at 2.5 uM and measured after 20 mins by colorimetric assay relative to control
# T1 sequence (Q9UNQ0 whole entry): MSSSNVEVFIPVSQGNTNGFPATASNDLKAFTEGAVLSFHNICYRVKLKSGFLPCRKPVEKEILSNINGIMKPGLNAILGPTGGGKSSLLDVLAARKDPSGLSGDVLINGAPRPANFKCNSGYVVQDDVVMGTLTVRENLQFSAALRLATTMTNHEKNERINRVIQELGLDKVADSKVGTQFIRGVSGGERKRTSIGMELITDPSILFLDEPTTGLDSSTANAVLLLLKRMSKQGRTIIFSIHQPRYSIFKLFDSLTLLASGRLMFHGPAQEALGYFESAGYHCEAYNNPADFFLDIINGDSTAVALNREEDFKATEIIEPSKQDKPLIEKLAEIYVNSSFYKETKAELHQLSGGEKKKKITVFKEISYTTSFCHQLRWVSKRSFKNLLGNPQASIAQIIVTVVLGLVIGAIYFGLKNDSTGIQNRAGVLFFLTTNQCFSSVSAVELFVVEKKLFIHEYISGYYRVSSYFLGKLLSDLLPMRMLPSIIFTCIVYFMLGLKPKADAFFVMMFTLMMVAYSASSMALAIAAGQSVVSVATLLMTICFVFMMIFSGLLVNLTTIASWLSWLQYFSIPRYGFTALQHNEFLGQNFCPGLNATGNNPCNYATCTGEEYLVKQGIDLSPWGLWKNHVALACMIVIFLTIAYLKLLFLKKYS
# In short: (§1)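 Total membrane vesicles from High-Five insect cells expressing human ABCG2 (hypotonic lysis, differential centrifugation), 10 μg protein/tube, in MES-Tris pH 6.8 buffer with KCl, MgCl2, NaN3, EGTA, ouabain, DTT. Compound in DMSO added ± sodium orthovanadate (0.3 mM), DMSO control. Preincubated 2 min at 37°C, then 5 mM ATP, 20 min. SDS stop, Pi measured colorimetrically. Three independent experiments in duplicate, mean ± SE.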
# ABCG2 [2] = target: T1, ABCG2; experiment: Inhibition of human ABCG2 in human R5 cells assessed as inhibition of mitoxantrone efflux at 10 uM measured by flow cytometric analysis relative to control; format: cell-based; conditions: probe mitoxantrone
# In short: (§2)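 HEK293 cells transfected with full-length ABCG2 (R-5) or empty pcDNA vector, grown in MEM with 10% FBS and 2 mg/ml G418. Cells incubated in IMDM with 5% FBS, 5 μM mitoxantrone (final) ± compound, 37°C for 45 min. Washed in cold IMDM, resuspended in cold PBS with 1% BSA, read by flow cytometry.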
# [3] = target: T2, Broad substrate specificity ATP-binding cassette transporter ABCG2 (Homo sapiens, UniProt Q9UNQ0); experiment: Inhibition of human ABCG2-mediated ATPase activity preincubated for 2 mins followed by ATP addition and measured after 20 mins by colorimetric assay; in short: as §1
# T2 sequence (Q9UNQ0 whole entry): T1 sequence (Q9UNQ0 whole entry)
# ABCG2 [4] = target: T1, ABCG2; experiment: Inhibition of human ABCG2-mediated ATPase activity preincubated for 2 mins followed by ATP addition at 10 uM and measured after 20 mins by colorimetric assay relative to control; in short: as §1
# ABCG2 [5] = target: T1, ABCG2; experiment: Activation of human ABCG2-mediated ATPase activity preincubated for 2 mins followed by ATP addition at 2.5 uM and measured after 20 mins by colorimetric assay relative to control; conditions: read-out: Activity; in short: as §1
# Adenosine receptor A3 = target: T3, Adenosine receptor A3 (Homo sapiens, UniProt P0DMS8); experiment: Binding affinity towards human adenosine A3 receptor
# T3 sequence (P0DMS8 whole entry): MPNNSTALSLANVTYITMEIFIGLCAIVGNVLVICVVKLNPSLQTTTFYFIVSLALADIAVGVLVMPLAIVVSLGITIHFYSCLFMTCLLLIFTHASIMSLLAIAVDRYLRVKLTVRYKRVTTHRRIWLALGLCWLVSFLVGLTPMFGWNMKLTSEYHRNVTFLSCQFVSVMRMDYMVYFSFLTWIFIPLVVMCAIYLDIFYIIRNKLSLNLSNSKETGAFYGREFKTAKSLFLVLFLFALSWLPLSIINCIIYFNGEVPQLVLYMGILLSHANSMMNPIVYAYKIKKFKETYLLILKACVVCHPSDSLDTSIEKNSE
# ABCG2 [6] = target: T1, ABCG2; experiment: Activation of human ABCG2-mediated ATPase activity preincubated for 2 mins followed by ATP addition at 10 uM and measured after 20 mins by colorimetric assay relative to control; conditions: read-out: Activity; in short: as §1
# ABCG2 [7] = target: T1, ABCG2; experiment: Effect on human ABCG2 transporter preincubated for 2 mins followed by ATP addition assessed as basal ATPase activity at 10 uM and measured after 20 mins by colorimetric assay relative to control; conditions: read-out: Activity; in short: as §1
# [8] = target: T2, Broad substrate specificity ATP-binding cassette transporter ABCG2; experiment: Inhibition of human ABCG2 in human R5 cells assessed as inhibition of mitoxantrone efflux measured by flow cytometric analysis; format: cell-based; in short: as §2
# ABCG2 [9] = target: T1, ABCG2; experiment: Activation of human ABCG2-mediated ATPase activity preincubated for 2 mins followed by ATP addition at 100 nM and measured after 20 mins by colorimetric assay relative to control; conditions: read-out: Activity; in short: as §1
# [10] = target: T2, Broad substrate specificity ATP-binding cassette transporter ABCG2; experiment: Activation of human ABCG2-mediated ATPase activity preincubated for 2 mins followed by ATP addition and measured after 20 mins by colorimetric assay; in short: as §1
# ABCG2 [11] = target: T1, ABCG2; experiment: Effect on human ABCG2 transporter preincubated for 2 mins followed by ATP addition assessed as basal ATPase activity at 2.5 uM and measured after 20 mins by colorimetric assay relative to control; conditions: read-out: Activity; in short: as §1
# ABCG2 [12] = target: T1, ABCG2; experiment: Activation of human ABCG2-mediated ATPase activity preincubated for 2 mins followed by ATP addition at 2.5 M and measured after 20 mins by colorimetric assay relative to control; set-up: dose or concentration left out as unconfirmed; conditions: read-out: Activity; in short: as §1
# ABCG2 [13] = target: T1, ABCG2; experiment: Activation of human ABCG2-mediated ATPase activity preincubated for 2 mins followed by ATP addition at 10 M and measured after 20 mins by colorimetric assay relative to control; set-up: dose or concentration left out as unconfirmed; conditions: read-out: Activity; in short: as §1
# ABCG2 [14] = target: T1, ABCG2; experiment: Activation of human ABCG2-mediated ATPase activity preincubated for 2 mins followed by ATP addition at 0.5 uM and measured after 20 mins by colorimetric assay relative to control; conditions: read-out: Activity; in short: as §1
# ABCG2 [15] = target: T1, ABCG2; experiment: Activation of human ABCG2-mediated ATPase activity preincubated for 2 mins followed by ATP addition at 5 uM and measured after 20 mins by colorimetric assay relative to control; conditions: read-out: Activity; in short: as §1
structure (smiles),measurement,setting,value
"CNC(=O)C12CC1[C@@H](n1cnc3c(NCc4cccc(-n5cc(-c6ccc(F)c(F)c6)nn5)c4)nc(C#Cc4cc(F)c(F)c(F)c4)nc31)[C@H](O)[C@@H]2O (single isomer, unassigned)","inhibition at 20 min, 2.5 µM",ABCG2 [1],38.9%
same,inhibition at 10 µM,ABCG2 [2],105%
same,IC50,[3],4010 nM
same,"inhibition at 20 min, 10 µM",ABCG2 [4],48.9%
"CNC(=O)C12CC1[C@@H](n1cnc3c(C)nc(C#Cc4ccc(F)c(F)c4)nc31)[C@H](O)[C@@H]2O (single isomer, unassigned)","activity at 20 min, 2.5 µM",ABCG2 [5],49.6%
same,Ki,Adenosine receptor A3,≥ 99 nM
same,"activity at 20 min, 10 µM",ABCG2 [6],72.6%
"CNC(=O)C12CC1[C@@H](n1cnc3c(NCc4cccc(Cl)c4)nc(C#Cc4ccccc4)nc31)[C@H](O)[C@@H]2O (single isomer, unassigned)","activity at 20 min, 2.5 µM",ABCG2 [5],51.3%
same,"activity at 20 min, 10 µM",ABCG2 [7],≤ 30%
"CCOC(=O)C12CC1[C@@H](n1ccc3c(NCCCc4ccc(OC)c(O)c4)nc(C#Cc4ccc(Cl)s4)nc31)[C@H](O)[C@@H]2O (single isomer, unassigned)",IC50,[8],600 nM
same,"activity at 20 min, 0.1 µM",ABCG2 [9],74.2%
same,inhibition at 10 µM,ABCG2 [2],109%
same,EC50,[10],24.3 nM
same,Ki,Adenosine receptor A3,≥ 99 nM
"OCC12CC1[C@@H](n1cnc3c(NCc4cccc(-n5cc(-c6ccc(F)c(F)c6)nn5)c4)nc(C#Cc4ccc(F)c(F)c4)nc31)[C@H](O)[C@@H]2O (single isomer, unassigned)","activity at 20 min, 2.5 µM",ABCG2 [11],≤ 30%
same,"activity at 20 min, 10 µM",ABCG2 [7],≤ 30%
Fc1ccc(C#CC2=NC3=NC=NC3C(NCc3cccc(Cl)c3)=N2)cc1F (stereo unspecified),activity at 20 min,ABCG2 [12],165%
same,activity at 20 min,ABCG2 [13],164%
same,inhibition at 10 µM,ABCG2 [2],81.4%
same,EC50,[10],50 nM
same,Ki,Adenosine receptor A3,≥ 99 nM
"CNC(=O)C12CC1[C@@H](n1cnc3c(NCc4cccc(-n5cc(-c6ccc(F)c(F)c6)nn5)c4)nc(C#Cc4ccc(F)cc4F)nc31)[C@H](O)[C@@H]2O (single isomer, unassigned)","activity at 20 min, 2.5 µM",ABCG2 [11],≤ 30%
same,"inhibition at 20 min, 10 µM",ABCG2 [4],57.1%
"CNC(=O)C12CC1[C@@H](n1cnc3c(NCc4cccc(Cl)c4)nc(C#Cc4ccc(F)c(F)c4)nc31)[C@H](O)[C@@H]2O (single isomer, unassigned)",inhibition at 10 µM,ABCG2 [2],99.2%
same,"activity at 20 min, 0.5 µM",ABCG2 [14],74.4%
same,"activity at 20 min, 5 µM",ABCG2 [15],56.8%
same,EC50,[10],80 nM
"CNC(=O)C12CC1[C@@H](n1cnc3c(NCc4cccc(-n5cc(-c6ccc(F)c(F)c6)nn5)c4)nc(C#Cc4cc(F)cc(F)c4)nc31)[C@H](O)[C@@H]2O (single isomer, unassigned)","inhibition at 20 min, 2.5 µM",ABCG2 [1],44.7%
same,"inhibition at 20 min, 10 µM",ABCG2 [4],49.4%
"CNC(=O)C12CC1[C@@H](n1cnc3c(NCc4cccc(-n5cc(-c6ccc(F)c(F)c6)nn5)c4)nc(C#Cc4ccc(C(F)(F)F)cc4)nc31)[C@H](O)[C@@H]2O (single isomer, unassigned)","activity at 20 min, 2.5 µM",ABCG2 [11],≤ 30%
same,"inhibition at 20 min, 10 µM",ABCG2 [4],44.5%
"CNC(=O)C12CC1[C@@H](n1cnc3c(NCc4cccc(-n5cc(-c6ccc(F)c(F)c6)nn5)c4)nc(C#Cc4ccc(F)cc4)nc31)[C@H](O)[C@@H]2O (single isomer, unassigned)","inhibition at 20 min, 2.5 µM",ABCG2 [1],54.4%
same,inhibition at 10 µM,ABCG2 [2],102%
same,IC50,[3],2590 nM
same,"inhibition at 20 min, 10 µM",ABCG2 [4],74.7%
"CNC(=O)C12CC1[C@@H](n1cnc3c(NC4CC4c4ccc(F)c(F)c4)nc(C#Cc4cccc(F)c4)nc31)[C@H](O)[C@@H]2O (single isomer, unassigned)","activity at 20 min, 2.5 µM",ABCG2 [5],111%
same,inhibition at 10 µM,ABCG2 [2],100%
same,EC50,[10],16 nM
same,"activity at 20 min, 10 µM",ABCG2 [6],46.7%
"CNC(=O)C12CC1[C@@H](n1cnc3c(NCc4cccc(-n5cc(-c6ccc(F)c(F)c6)nn5)c4)nc(C#Cc4ccc(F)c(F)c4)nc31)[C@H](O)[C@@H]2O (single isomer, unassigned)","inhibition at 20 min, 2.5 µM",ABCG2 [1],43.5%
same,inhibition at 10 µM,ABCG2 [2],92.5%
same,IC50,[3],2570 nM
"CNC(=O)C12CC1[C@@H](n1cnc3c(NCc4cccc(Cl)c4)nc(C#Cc4ccc(F)cc4)nc31)[C@H](O)[C@@H]2O (single isomer, unassigned)","activity at 20 min, 2.5 µM",ABCG2 [5],60.3%
same,"activity at 20 min, 10 µM",ABCG2 [6],49.3%
COc1cc(CCNC2=NC(C#Cc3ccc(Cl)s3)=NC3=NC=NC32)ccc1O (stereo unspecified),IC50,[8],4980 nM
same,"activity at 20 min, 0.1 µM",ABCG2 [9],111%
same,inhibition at 10 µM,ABCG2 [2],110%
same,EC50,[10],13.2 nM
same,Ki,Adenosine receptor A3,6820 nM
"OCC12CC1[C@@H](n1cnc3c(NCc4cccc(-n5cc(-c6ccc(F)c(F)c6)nn5)c4)nc(C#Cc4ccc(F)cc4)nc31)[C@H](O)[C@@H]2O (single isomer, unassigned)","activity at 20 min, 2.5 µM",ABCG2 [11],≤ 30%
same,"activity at 20 min, 10 µM",ABCG2 [7],≤ 30%
"CNC(=O)C12CC1[C@@H](n1cnc3c(N[C@@H]4C[C@H]4c4ccc(F)c(F)c4)nc(C#Cc4cccc(F)c4)nc31)[C@H](O)[C@@H]2O (single isomer, unassigned)","activity at 20 min, 2.5 µM",ABCG2 [5],74.8%
same,inhibition at 10 µM,ABCG2 [2],97.4%
same,EC50,[10],13 nM
"CNC(=O)C12CC1[C@@H](n1cnc3c(NCc4cccc(Cl)c4)nc(C#Cc4cccc(Cl)c4)nc31)[C@H](O)[C@@H]2O (single isomer, unassigned)","activity at 20 min, 2.5 µM",ABCG2 [5],49.3%
same,"activity at 20 min, 10 µM",ABCG2 [7],≤ 30%
"CNC(=O)C12CC1[C@@H](n1cnc3c(N[C@H]4C[C@@H]4c4ccc(F)c(F)c4)nc(C#Cc4cccc(F)c4)nc31)[C@H](O)[C@@H]2O (single isomer, unassigned)","activity at 20 min, 2.5 µM",ABCG2 [5],101%
same,inhibition at 10 µM,ABCG2 [2],97.2%
same,EC50,[10],14 nM
"CNC(=O)C12CC1[C@@H](n1cnc3cnc(C#Cc4ccc(F)c(F)c4)nc31)[C@H](O)[C@@H]2O (single isomer, unassigned)","activity at 20 min, 2.5 µM",ABCG2 [11],≤ 30%
same,"activity at 20 min, 10 µM",ABCG2 [6],64.2%
